Source: PubChem BioAssay
This is a sample that favours compounds with a hit; in the whole collection about 0.99% have one here.
ABCG2 block – blocks JC-1 efflux by human ABCG2 transporter. Q9UNQ0. IgMXP3 cells, flow cytometry. inhibition, % at 6.6 µM. 0.1% of 190,000 active. AID 1325;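 active = inhibition above 80%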
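Incubation: cells with compound and JC-1, 10 min at 25 °C, rotating, no wash / Test system: IgMXP3 (ABCG2) plus far-red-tagged CCRF-Adr (ABCB1) cells / Compound dosing: one concentration, 6.6 µM final / Also added: JC-1 fluorescent substrate / Evaluation: efflux inhibition in percent versus controls / Detection: flow cytometry, 530 nm JC-1 signal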
Insulin prom up – MIN6 insulin promoter up-regulation; MIN6 insulin promoter-GFP reporter, high-content imaging; stronger effect = higher value; z-score at 5 µM; 0.3% of 190,000 active;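 active = z-score above 3 at 5 µM with at least 500 cells counted in the well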
ABCB1 inh – blocks JC-1 efflux by human ABCB1 transporter | inhibition, % at 6.6 µM | AID 1326 | CCRF-Adr cells, flow cytometry | 0.067% of 190,000 active; in the data active = inhibition above about 40%;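 also: higher value means more JC-1 retained so stronger ABCB1 efflux block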
DDE Tn6 FP inh – disrupts Tn6 cyclic peptide binding to fibrin D-Dimer-E complex. Fibrin DD(E) TRITC-Tn6 fluorescence polarization displacement. inhibition, % at 8.3 µM. 0.21% of 370,000 active. AID 720509;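 active = inhibition above a per-campaign cutoff: mean of compounds within control limits plus 3 SD, cut at about 15% in these data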
Target sequence (P02675 whole entry, looked up): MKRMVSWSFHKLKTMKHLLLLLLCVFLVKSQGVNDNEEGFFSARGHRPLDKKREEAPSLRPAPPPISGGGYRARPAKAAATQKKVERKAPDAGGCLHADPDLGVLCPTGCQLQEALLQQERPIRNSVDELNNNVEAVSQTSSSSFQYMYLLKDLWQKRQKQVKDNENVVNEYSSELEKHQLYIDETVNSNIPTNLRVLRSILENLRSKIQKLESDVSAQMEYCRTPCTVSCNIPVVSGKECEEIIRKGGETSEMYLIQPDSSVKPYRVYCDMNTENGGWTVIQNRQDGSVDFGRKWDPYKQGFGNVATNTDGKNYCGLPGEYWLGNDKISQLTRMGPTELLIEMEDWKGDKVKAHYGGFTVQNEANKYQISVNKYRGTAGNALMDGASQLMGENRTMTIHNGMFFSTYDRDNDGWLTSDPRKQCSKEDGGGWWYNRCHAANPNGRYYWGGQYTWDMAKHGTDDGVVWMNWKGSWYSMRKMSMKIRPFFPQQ
DDE Tn7 FP inh – disrupts Tn7 cyclic peptide binding to fibrin D-Dimer-E complex | inhibition, % at 8.3 µM | AID 720508 | 0.13% of 370,000 active | P02675 | FP displacement of FITC-Tn7 peptide from fibrin DD(E); 0% = median of compound wells per plate;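 active = inhibition above the mean of compounds falling within the control limits plus 3 SD of them, cut at about 14% in these data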
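System: human fibrin DD(E); quantity: Fibrin-DD(E) at 2 µM final; also added: fluorescent Tn7 probe at 0.1 µM; compound dosing: single nominal test concentration of 8.3 µM per compound; schedule: 10 min preincubation, 3 h with tracer, room temperature; detection: fluorescence polarization of the labelled Tn7 tracer; repeats: one replicate per compound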
GRK2 aptamer HTS – human GRK2 inhibition via aptamer displacement | inhibition of aptamer binding, % at 10 µM | bead flow cytometry, FAM-aptamer displacement from GRK2 | 0.59% of 330,000 active | P25098;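 active = inhibition of aptamer binding above 40%, roughly 3 SD of noise, on plates passing a quality check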;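 also: median bead fluorescence of bound FAM aptamer so fluorescent compounds give negative values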
GRK2 inh confirm – confirmation of human GRK2 inhibitors displacing RNA aptamer | shares compounds with GRK2 aptamer HTS | aptamer displacement, % at 10 µM | AID 504451 | bead-bound GRK2, FAM-aptamer displacement, flow cytometry | 4% of 2,000 active;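 active = aptamer displacement above 40%, near three times the noise of non-fluorescent compounds, on plates passing quality checks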;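 also: negative values mostly reflect intrinsic compound fluorescence rather than true enhancement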
Aptamer quench SP – counter-screen for GRK2 aptamer inhibitors: fluorescent aptamer quenchers. shares compounds with GRK2 aptamer HTS. Carboxyfluorescein RNA aptamer on beads, flow cytometry quenching; stronger effect = lower value. fluorescence response (% of DMSO), % at 10 µM. 2,000 tested, under 10 active. AID 504580;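 active = compounds that quench the bead-bound fluorescent RNA probe, cutting fluorescence to under half of the solvent control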;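 also: counterscreen run without GRK2 so only probe quenching by compound is measured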
GRK2 confirm 2 – human GRK2 inhibition confirmation, cherry pick 2; 360 tested, under 10 active; shares compounds with GRK2 aptamer HTS; inhibition of aptamer binding, % at 10 µM; bead-bound GRK2, FAM-aptamer displacement, flow cytometry;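 active = inhibition of aptamer binding above 40%, about triple the noise seen with nonglowing compounds, on plates passing quality control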;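 also: negative values mostly come from compounds that fluoresce themselves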
FAM quench SP – quenches fluorescent RNA aptamer, GRK2 hit artifact | shares compounds with GRK2 aptamer HTS | carboxyfluorescein RNA aptamer beads, flow cytometry quenching; stronger effect = lower value | fluorescence response vs DMSO, % at 10 µM | 360 tested, under 10 active;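 active = response vs DMSO under 50%, meaning signal dropped by over half, treated as fluorescence quencher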;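 also: labelled aptamer on streptavidin beads without GRK2 as a quench counter-screen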
A number is an active result.

Screening C[C@H](O)[C@@H]1C(=O)N2CCc3c([nH]c4c(-c5ccccc5)cccc34)[C@@H]2C[C@@H]1N(C)CC1CCCCC1 returned DDE Tn6 FP inh inactive and DDE Tn7 FP inh inactive.
For COc1ccc(CN(C)C(=O)c2cccc(S(=O)(=O)N3CCCc4ccccc43)c2)c(OC)c1OC the results were DDE Tn6 FP inh inactive, DDE Tn7 FP inh inactive, GRK2 inh confirm inactive and Aptamer quench SP inactive.
COc1ccc(Cl)cc1S(=O)(=O)NCc1cccs1 was read as ABCG2 block inactive, Insulin prom up inactive, ABCB1 inh inactive, DDE Tn6 FP inh inactive, DDE Tn7 FP inh inactive, GRK2 aptamer HTS 51, GRK2 inh confirm inactive and Aptamer quench SP inactive.
`CCCC(=O)NC1=C(C#N)C2(CCCC2)Cc2ccccc21` gave ABCG2 block inactive, Insulin prom up inactive, ABCB1 inh inactive, DDE Tn6 FP inh inactive, DDE Tn7 FP inh inactive, GRK2 aptamer HTS 58, GRK2 inh confirm inactive and Aptamer quench SP inactive.
`O=C(NCc1ccccc1F)C1CCCN(S(=O)(=O)c2ccc(-n3cnnn3)cc2)C1` (centres undefined) gave DDE Tn6 FP inh inactive, DDE Tn7 FP inh inactive, GRK2 aptamer HTS inactive, GRK2 inh confirm inactive and Aptamer quench SP inactive.
`Cc1ccc(-c2cccc(C3CC=CC4C3C(=O)N(Cc3ccccc3)C4c3cc(C)ccc3F)c2)cc1` (centres undefined) gave DDE Tn6 FP inh inactive, DDE Tn7 FP inh inactive, GRK2 aptamer HTS inactive, GRK2 inh confirm inactive and Aptamer quench SP inactive.
For COC(=O)c1cc(-c2cccc(C#N)c2)c(=O)n2c1CCC2 the results were DDE Tn6 FP inh inactive and DDE Tn7 FP inh inactive.
Screening Cc1cn(-c2cc(NC(=O)c3ccc(C)c(Nc4nccc(-c5cccnc5)n4)c3)cc(C(F)(F)F)c2)cn1 returned DDE Tn6 FP inh inactive and DDE Tn7 FP inh inactive.
For O=c1cc(N2CCN(c3ccnc4cc(Cl)ccc34)CC2)[nH]c(=O)n1C1CCCCC1 the results were DDE Tn6 FP inh inactive and DDE Tn7 FP inh inactive.
Screening Cc1cc(C)n(-c2nc(NCCO)c3c4c(sc3n2)CCCC4)n1 returned ABCG2 block inactive, Insulin prom up inactive, ABCB1 inh inactive, DDE Tn6 FP inh inactive, DDE Tn7 FP inh inactive and GRK2 aptamer HTS inactive.
For COc1ccccc1N1CCN(C(=O)C(C)CS(=O)(=O)c2ccc3c(c2)NC(=O)CS3)CC1 (centres undefined) the results were DDE Tn6 FP inh inactive, DDE Tn7 FP inh inactive, GRK2 aptamer HTS 54, GRK2 confirm 2 inactive and FAM quench SP inactive.
C=CCOc1ccc(C2C(C(=O)c3ccco3)=C(O)C(=O)N2c2nnc(C)s2)cc1 (centres undefined) was read as ABCG2 block inactive, Insulin prom up inactive, ABCB1 inh inactive, DDE Tn6 FP inh inactive, DDE Tn7 FP inh inactive, GRK2 aptamer HTS 73.0, GRK2 inh confirm inactive and Aptamer quench SP inactive.
For CCC1Sc2ccc(S(=O)(=O)CCC(=O)Nc3ccccc3Cl)cc2NC1=O (centres undefined) the results were DDE Tn6 FP inh inactive, DDE Tn7 FP inh inactive, GRK2 aptamer HTS inactive, GRK2 confirm 2 inactive and FAM quench SP inactive.
For Nc1nc(SCC(=O)Nc2ccccc2C(F)(F)F)[nH]c(=O)c1-c1ccccc1 the results were ABCG2 block inactive, Insulin prom up inactive, ABCB1 inh inactive, DDE Tn6 FP inh inactive, DDE Tn7 FP inh inactive and GRK2 aptamer HTS inactive.
